Measured values: ChEMBL document CHEMBL1649179, “Pharmacokinetics of LB80331 and LB80317 following oral administration of LB80380, a new antiviral agent for chronic hepatitis B (CHB), in healthy adult subjects, CHB patients, and mice” (Antimicrob Agents Chemother, 2009)

Experiments:
Liver [1] = assay: AUC (0 to infinity) in CD-1 mouse liver assessed as (1-((2-amino-9H-purin-9-yl)methyl)cyclopropoxy)me at 30 mg/kg, po administered as single dose by LC-MS analysis; assay type: ADME, organism-based; set-up: time infinity, dose 30 mg/kg, route oral; conditions: in vivo
In short: (§1)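 Male CD-1 mice given a single oral dose in 100% PEG 400. Samples extracted with perchloric acid and neutralized with ammonium bicarbonate. One aliquot assayed for the free analyte; the other treated with calf intestinal phosphatase to give the total including di-/triphosphates. Analysis by LC-MS/MS.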

Homo sapiens [2] = assay: Tmax in fasted healthy human assessed as (1-((2-amino-9H-purin-9-yl)methyl)cyclopropoxy)me assessed as (1-((2-amino-9H-purin-9-yl)methyl)cyclopropoxy)me at 60 mg, po administered as single dose by LC-MS analysis; assay type: ADME, organism-based; conditions: in vivo
In short: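 Healthy subjects received a single oral 60-mg dose after a high-fat breakfast or after an overnight fast. Plasma LB80331 was assayed by validated LC-MS/MS (LLOQ 5 ng/ml; intra- and interassay precision and accuracy <10%). Tmax was obtained by noncompartmental analysis.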

Homo sapiens [3] = assay: Oral clearance in chronic hepatitis B virus infected patient assessed as (1-((2-amino-9H-purin-9-yl)methyl)cyclopropoxy)me at 120 mg, po administered as single dose by LC-MS analysis; assay type: ADME, organism-based; conditions: in vivo
In short: (§2)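 Oral LB80380 was given once daily for 4 weeks to CHB patients. Plasma LB80331 was quantified by validated LC-MS/MS after protein precipitation, with stable-isotope internal standard, at baseline and steady state (weeks 2–4), 0–24 h postdose. Noncompartmental CL/F was calculated as dose (adjusted for LB80380/LB80331 molecular weights) divided by AUC (AUC0-∞ single dose; AUC0-24 steady state).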

Homo sapiens [4] = assay: Tmax in chronic hepatitis B virus infected patient assessed as (1-((2-amino-9H-purin-9-yl)methyl)cyclopropoxy)me at 30 mg, po qd for 4 weeks by LC-MS analysis; assay type: ADME, organism-based; conditions: in vivo, 672 h
In short: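 Daily oral LB80380 was given to CHB patients over 4 weeks. Blood was drawn on day 1 and at steady state (weeks 2–4), predose and 0.5–24 h postdose. Plasma LB80331 (LLOQ 5 ng/ml) and LB80317 (LLOQ 10 ng/ml) were measured by LC-MS/MS after protein-precipitation extraction. Tmax was taken by noncompartmental analysis.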

Plasma [5] = assay: AUC (0 to infinity) in CD-1 mouse plasma assessed as (1-((2-amino-9H-purin-9-yl)methyl)cyclopropoxy)me at 30 mg/kg, po administered as single dose by LC-MS analysis; assay type: ADME, organism-based; set-up: time infinity, dose 30 mg/kg, route oral; conditions: in vivo; in short: as §1
Plasma [6] = assay: Cmax in CD-1 mouse plasma assessed as (1-((2-amino-9H-purin-9-yl)methyl)cyclopropoxy)me at 30 mg/kg, po administered as single dose by LC-MS analysis; assay type: ADME, organism-based; set-up: dose 30 mg/kg, route oral; conditions: in vivo; in short: as §1
Homo sapiens [7] = assay: Oral clearance in chronic hepatitis B virus infected patient assessed as (1-((2-amino-9H-purin-9-yl)methyl)cyclopropoxy)me at 60 mg, po administered as single dose by LC-MS analysis; assay type: ADME, organism-based; conditions: in vivo; in short: as §2
Homo sapiens [8] = assay: Cmax in chronic hepatitis B virus infected patient assessed as (1-((2-amino-9H-purin-9-yl)methyl)cyclopropoxy)me at 60 mg, po administered as single dose by LC-MS analysis; assay type: ADME, organism-based; set-up: dose 60 mg, route oral; conditions: in vivo
In short: (§3)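 CHB patients (HBsAg/HBeAg positive), six per dose cohort, given a first oral dose on day 1. Plasma sampled at baseline. Analysis by validated LC-MS/MS after protein precipitation with a stable-isotope internal standard; LLOQ 5 ng/ml for LB80331. Noncompartmental analysis gives Cmax and AUC0-∞.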

Liver [9] = assay: Tmax in CD-1 mouse liver assessed as di- and triphosphates of (1-((2-amino-9H-purin-9-yl)methyl)cyclopropoxy)me at 30 mg/kg, po administered as single dose by LC-MS analysis; assay type: ADME, organism-based; set-up: dose 30 mg/kg, route oral; conditions: in vivo
In short: (§4)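 Male CD-1 mice received 30 mg/kg orally in 100% PEG 400. Plasma and snap-frozen liver were taken from 3 mice per time point at 1, 2, 4, 6, 10, 24 and 36 h. Samples were extracted with perchloric acid and neutralized with ammonium bicarbonate. Free LB80331/LB80317 was measured directly by LC-MS/MS; total, including di- and triphosphates, was measured after calf intestinal phosphatase treatment.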

Homo sapiens [10] = assay: AUC (0 to infinity) in chronic hepatitis B virus infected patient assessed as (1-((2-amino-9H-purin-9-yl)methyl)cyclopropoxy)me at 30 mg, po administered as single dose by LC-MS analysis; assay type: ADME, organism-based, Plasma; set-up: dose 30 mg, time infinity, route oral; conditions: in vivo; in short: as §3
Liver [11] = assay: Tmax in CD-1 mouse liver assessed as (1-((2-amino-9H-purin-9-yl)methyl)cyclopropoxy)me at 30 mg/kg, po administered as single dose by LC-MS analysis; assay type: ADME, organism-based; set-up: dose 30 mg/kg, route oral; conditions: in vivo; in short: as §4
Liver [12] = assay: AUC (0 to 36 hrs) in CD-1 mouse liver assessed as (1-((2-amino-9H-purin-9-yl)methyl)cyclopropoxy)me at 30 mg/kg, po administered as single dose by LC-MS analysis; assay type: ADME, organism-based; set-up: time < 36 hr, dose 30 mg/kg, route oral; conditions: in vivo; in short: as §1
Liver [13] = assay: Half life in CD-1 mouse liver assessed as di- and triphosphates of (1-((2-amino-9H-purin-9-yl)methyl)cyclopropoxy)me at 30 mg/kg, po administered as single dose by LC-MS analysis; assay type: ADME, organism-based; set-up: dose 30 mg/kg, route oral; conditions: in vivo; in short: as §1
Homo sapiens [14] = assay: Oral clearance in chronic hepatitis B virus infected patient assessed as (1-((2-amino-9H-purin-9-yl)methyl)cyclopropoxy)me at 30 mg, po administered as single dose by LC-MS analysis; assay type: ADME, organism-based; conditions: in vivo; in short: as §2
Homo sapiens [15] = assay: Half life in chronic hepatitis B virus infected patient assessed as (1-((2-amino-9H-purin-9-yl)methyl)cyclopropoxy)me at 60 mg, po qd for 4 weeks by LC-MS analysis; assay type: ADME, organism-based; conditions: in vivo, 672 h
In short: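 CHB patients given LB80380 orally once daily for 4 weeks. Plasma was sampled on day 1 and at steady state (weeks 2–4), predose and 0.5, 1, 2, 3, 4, 6, 8 and 24 h postdose. LB80331 was measured by validated LC-MS/MS (LLOQ 5 ng/ml). Terminal-phase apparent t1/2 came from noncompartmental analysis and was flagged if extrapolated AUC exceeded 20% of AUC0-24.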

AUC (Liver [1]): 102 µM·h | Tmax (Homo sapiens [2]): 1.5 h | CL/F (Homo sapiens [3]): 273 mL/min | Tmax (Homo sapiens [4]): 2 h | AUC (Plasma [5]): 17 µM·h | Cmax (Plasma [6]): 6 µM | CL/F (Homo sapiens [7]): 244 mL/min | Cmax (Homo sapiens [8]): 397 ng/mL | Tmax (Liver [9]): 1 h | AUC (Homo sapiens [10]): 1069 ng·h/mL | Tmax (Liver [11]): 1 h | AUC (Liver [12]): 102 µM·h | t1/2 (Liver [13]): 3.2 h | CL/F (Homo sapiens [14]): 288 mL/min | t1/2 (Homo sapiens [15]): 3 h
Structure (SMILES): Nc1ncc2ncn(CC3(OCP(=O)(O)O)CC3)c2n1 [BESIFOVIR]
